Data on two molecules can be found in ChEMBL document CHEMBL5260794, “Synthesis and biological evaluation of a new class of benzothiazines as neuroprotective agents” (Eur J Med Chem, 2017).

Calls of active or inactive are those of the source. The calls are words filed in the database; no cut-off is given here.

In series [1] the test system is SH-SY5Y. Briefly: Neuroprotective activity against glutamate-induced toxicity in human SH-SY5Y cells assessed as cell viability at 10 uM pretreated for 1 hr followed by glutamate challenge measured after 24 hrs by MTT assay. As to conditions: time 25 hrs, read-out: Activity. The series is classed as functional. The method, boiled down:
(§1)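 SH-SY5Y cells attached 24 h, then pretreated 1 h with compound (0.1-10 μM) before glutamate 50 mM for 24 h. Viability by MTT. Morphology under phase-contrast microscope, scored by the USP 28 grade scale (0-4). Mean ± SEM of 4 independent experiments run in triplicate or quadruplicate, ANOVA with Dunnett test.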
For orientation: Formazan colour is commonly taken as a measure of viable cells.

The test system of series [2] is SH-SY5Y. In words: Neuroprotective activity against glutamate-induced toxicity in human SH-SY5Y cells assessed as reduction in sub G0/G1 phase cells at 10 uM pretreated for 1 hr followed by glutamate challenge measured after 24 hrs by propidium staining based flow cytometry. The series is classed as functional, cell-based. As to conditions: time 25.0 hrs. In a few lines:
(§2)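 SH-SY5Y cells (2.5 x 10⁵ cells/mL) pretreated 1 h with compound, then given glutamate 50 mM for 24 h. Cells fixed in 70% ethanol (30 min, 4 °C), held at -20 °C for at least 24 h, stained with propidium iodide. Flow cytometry on at least 1x10⁴ cells, cell-cycle phases and sub-G₀/G₁ fraction quantified. 4 independent experiments.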

Series [3] has as its system SH-SY5Y. In words: Neuroprotective activity against glutamate-induced toxicity in human SH-SY5Y cells assessed as reduction in cell rounding at 10 uM pretreated for 1 hr followed by glutamate challenge measured after 24 hrs by phase-contrast light microscopic analysis. The format is functional, cell-based. The note with it: time 25.0 hrs. The method, boiled down:
as §1

Series [4] relates to SH-SY5Y. In words: Neuroprotective activity against glutamate-induced toxicity in human SH-SY5Y cells assessed as reduction in cell detachment at 10 uM pretreated for 1 hr followed by glutamate challenge measured after 24 hrs by phase-contrast light microscopic analysis. The format is functional, cell-based. The note with it: time 25.0 hrs. The method, boiled down:
as §1

The test system of series [5] is SH-SY5Y. Briefly: Neuroprotective activity against glutamate-induced toxicity in human SH-SY5Y cells assessed as reduction in cell shrinkage at 10 uM pretreated for 1 hr followed by glutamate challenge measured after 24 hrs by phase-contrast light microscopic analysis. The series is classed as functional, cell-based. As to conditions: time 25.0 hrs. The method, boiled down: as §1

The subject of series [6] is SH-SY5Y. In words: Neuroprotective activity against glutamate-induced toxicity in human SH-SY5Y cells assessed as reduction in grade 2 to 3 toxicity at 10 uM pretreated for 1 hr followed by glutamate challenge measured after 24 hrs by phase-contrast light microscopic analysis. The format is functional, cell-based. As to conditions: time 25.0 hrs. In a few lines: as §1

Series [7] relates to SH-SY5Y. In words: Neuroprotective activity against glutamate-induced toxicity in human SH-SY5Y cells assessed as reduction in condensed and fragmented nuclei at 10 uM pretreated for 1 hr followed by glutamate challenge measured after 24 hrs by DAPI staining based assay (reference value: 16.9 +/- 1.5%). As to conditions: time 25.0 hrs. The series is classed as functional, cell-based. In a few lines: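 Cells pretreated 1 h with compound (0.1-10 μM), then glutamate 50 mM for 24 h. DAPI staining; cells with condensed or fragmented nuclei scored as apoptotic, reported as percentage. Mean ± SEM of 4 independent experiments.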

The nature of series [8]: Cytotoxicity against human SH-SY5Y cells assessed as cell viability at 10 uM measured after 24 hrs by MTT assay. The format is toxicity, cell-based. In a few lines: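 SH-SY5Y cells (RPMI 1640, 10% FBS, 37 °C, 5% CO₂, exponential growth) seeded 8 x 10⁴ cells/mL and left to attach 24 h, then exposed to compound alone for 24 h. MTT viability read. Morphology graded 0-4 on the USP 28 scale under phase contrast. Compound diluted from DMSO stock in PBS, final DMSO <0.01%.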

Series [9] relates to SH-SY5Y. Briefly: Neuroprotective activity against glutamate-induced toxicity in human SH-SY5Y cells assessed as reduction in ROS production at 10 uM measured after 24 hrs by DCFH-DA staining based assay relative to control. The arrangement: scale not given: the % may be the effect or the level left. The series is classed as functional. The method, boiled down:
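SH-SY5Y cells loaded with DCFH-DA (5 μM, 30 min) and washed before treatment. Pretreated 1 h with compound (0.1-10 μM), then glutamate 50 mM. Fluorescence (ex 485/em 535 nm) read at 1 h or 24 h and expressed as % inhibition of glutamate-induced ROS. 4 independent experiments.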

In series [10] the test system is SH-SY5Y. In words: Neuroprotective activity against 6-OHDA-induced toxicity in human SH-SY5Y cells assessed as increase in cell viability at 10 uM pretreated for 1 hr followed by 6-OHDA challenge measured after 2 hrs by MTT assay. The format is functional, cell-based. As to conditions: time 3.0 hrs. The method, boiled down: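 SH-SY5Y cells attached 24 h, then pretreated 1 h with compound (0.1-10 μM) and challenged with 6-OHDA 55 μM for 2 h. 6-OHDA made fresh in nitrogen-gassed 5 μM ascorbic acid, and controls received medium with ascorbic acid. Viability by MTT. Mean ± SEM of 4 independent experiments run in triplicate or quadruplicate, ANOVA with Dunnett test.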

The subject of series [11] is SH-SY5Y. In words: Neuroprotective activity against 6-OHDA-induced toxicity in human SH-SY5Y cells assessed as reduction in ROS production by DCFH-DA staining based assay. The format is functional, cell-based. The note with it: dose 0.1-10 µM. In a few lines: (§3)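 SH-SY5Y cells loaded with DCFH-DA (5 μM, 30 min) and washed. Pretreated 1 h with compound (0.1-10 μM), then 6-OHDA 55 μM. Fluorescence (ex 485/em 535 nm) read at 1 h or 24 h and expressed as % inhibition of 6-OHDA-induced ROS. 4 independent experiments.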

Series [12] has as its system SH-SY5Y. Briefly: Neuroprotective activity against 6-OHDA-induced toxicity in human SH-SY5Y cells assessed as reduction in condensed and fragmented nuclei at 0.1 uM pretreated for 1 hr followed by 6-OHDA challenge measured after 2 hrs by DAPI staining based assay relative to control. The series is classed as functional, cell-based. The note with it: time 3.0 hrs.
In series [13] the test system is SH-SY5Y. In words: Neuroprotective activity against 6-OHDA-induced toxicity in human SH-SY5Y cells assessed as reduction in ROS production at 0.1 uM pretreated for 1 hr followed by 6-OHDA challenge measured after 2 hrs by DCFH-DA staining based assay. The series is classed as functional, cell-based. As to conditions: time 3.0 hrs.
Series [14] is filed under the species Rattus norvegicus. Briefly: Inhibition of transient voltage-dependent sodium current in Wistar rat brain piriform cortex layer at 50 uM by whole cell patch clamp method relative to control. The format is functional. A general note: Patch clamp records ionic current or voltage across a cell membrane.
The test system of series [15] is SH-SY5Y. In words: Neuroprotective activity against glutamate-induced toxicity in human SH-SY5Y cells assessed as reduction in G0/G1 phase cells at 10 uM pretreated for 1 hr followed by glutamate challenge measured after 24 hrs by propidium staining based flow cytometry. The note with it: time 25.0 hrs. The format is functional, cell-based. In a few lines: as §2

The species named for series [16] is Rattus norvegicus. Briefly: Inhibition of high voltage-activated calcium current in Wistar rat brain piriform cortex assessed as blockade of barium current by whole cell patch clamp method. The series is classed as functional. In a few lines: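 Acutely dissociated P15-P22 Wistar rat piriform cortex neurons recorded whole-cell at holding -70 mV. 5 mM Ba²⁺ was the charge carrier, with a Cs methanesulfonate pipette. HVA currents evoked by step or ramp protocols from -60 mV. Compound applied by local perfusion (DMSO 0.02-0.67%). Peak I_Ba amplitude tracked over time, and concentration-response fitted with the sum of two Hill functions.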

The test system of series [17] is SH-SY5Y. Briefly: Neuroprotective activity against 6-OHDA-induced toxicity in human SH-SY5Y cells assessed as reduction in ROS production at 0.1 to 10 uM by DCFH-DA staining based assay. As to conditions: dose 0.1-10 µM, TDE = time-dependent effect. The format is functional, cell-based. In a few lines:
as §3

The species entered for series [18] is Rattus norvegicus. Briefly: Neuroprotective activity against oxygen glucose deprivation/reperfusion-induced Wistar rat cortical brain assessed as reduction in glutamate release by measuring minimal effective concentration. The format is functional. In a few lines:
(§4)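 Male Wistar rat cortical slices (400 μm) in oxygenated ACSF, pH 7.4, 1 h at room temperature, then 30 min at 37 °C. OGD for 30 min in glucose-free ACSF with 11 mM sucrose under 95% N₂/5% CO₂. Compound added in the reoxygenation buffer. Glutamate and LDH release measured. Mean ± SEM of at least four experiments, ANOVA with Dunnett test.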

For series [19], the species on record is Rattus norvegicus. In words: Neuroprotective activity against oxygen glucose deprivation/reperfusion-induced Wistar rat cortical brain assessed as reduction in LDH release by measuring minimal effective concentration. The series is classed as functional. In a few lines: as §4
(Release of lactate dehydrogenase indicates damage to the cell membrane.)

A word on the inhibition in vivo: it is the share of the control response that was lost under treatment. As usually defined, the IC50 is the midpoint of a concentration-inhibition curve. As for `CCCN(CCC)/C(C)=N/C1=Nc2ccccc2CS1`, the viability at 10 µM in series [1] turned out to be 65%. Besides, the outcome in series [2], in series [3], in series [4], in series [5], in series [6] and in [7] was Active. Also, the result in [10], in [12], in [13] and in series [15] was Active. Besides, in series [8], the viability reduction at 24 h, 10 µM worked out at 10%. Also, the Activity in series [9] is 20%; in series [11], “Dose-Dependent Effect”; in series [17] it was “Tde”. For the same molecule, in series [14], at 50 µM the inhibition in vivo was 15.9%. The concentration for half-maximal inhibition (IC50) in series [16] was determined as 4.4 µM. The figures for the MEC in series [18] and in [19] were 1 µM and 0.1 µM, respectively.

As for `CCN(CC)/C(C)=N/C1=Nc2ccccc2CS1`, in [1], the viability at 10 µM came out at 65%. The result in [2], in series [3], in series [4], in series [5], in series [6] and in [7] was Active. Moreover, the outcome in series [10], in [12], in [13] and in series [15] was Active. For the same molecule, the viability reduction at 24 h, 10 µM in [8] worked out at 10%. Further, the Activity in series [9] is 20%; in [11] it was “Dose-Dependent Effect”; in series [17] it was “Tde”. The inhibition in vivo at 50 µM in series [14] was found to be 51.9%. In addition, the IC50 in series [16] was found to be 5.4 µM. In addition, the MEC in series [18] and in series [19] was 0.1 µM throughout.
